Calls of active or inactive are those of the source. No cut-off for these calls is given here.
Key:
Rattus norvegicus [1] = assay: Toxicity in Sprague-Dawley rat assessed as suppression of thyroid hormone axis measured by decrease in total 3,5,3',5'-tetraiodo-L-thyronine level at 300 mg/kg/day, po for 7 days; assay type: organism-based; parameters: route oral; conditions: in vivo, 168 h
Rattus norvegicus [2] = assay: Effect on plasma insulin level in Sprague-Dawley rat at 650 ug/kg/day, sc after 8 days; assay type: functional
Rattus norvegicus [3] = assay: Toxicity in Sprague-Dawley rat assessed as suppression of thyroid hormone axis measured by decrease in TSH-beta mRNA level at 300 mg/kg/day, po for 7 days relative to control; assay type: organism-based; parameters: route oral; conditions: in vivo, 168 h
Rattus norvegicus [4] = assay: Toxicity in Sprague-Dawley rat assessed as suppression of thyroid hormone axis measured by decrease in serum TSH level at 300 mg/kg/day, po for 7 days relative to control; assay type: organism-based; parameters: route oral; conditions: in vivo, 168 h
Rattus norvegicus [5] = assay: Effect on LDLR mRNA expression in po dosed Sprague-Dawley rat liver; assay type: functional, organism-based; conditions: TDE = time-dependent effect
Mus musculus [6] = assay: Effect on hepatic LDLR mRNA level in LDLR deficient C57BL/6 mouse at 0.5 mg/kg/day once daily for 7 days; assay type: functional
Rattus norvegicus [7] = assay: Effect on type 1 iodothyronine deiodinase mRNA expression in po dosed Sprague-Dawley rat pituitary gland; assay type: functional, organism-based; conditions: TDE = time-dependent effect
Method in brief: (§1)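 Killed 3, 8 and 24 h post-dose under 2.5% isoflurane. Pituitary and thyroid snap-frozen; liver, heart, soleus, spleen and kidney freeze-clamped. mRNA by quantitative real-time PCR, expressed as fold-change vs vehicle.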

Rattus norvegicus [8] = assay: Toxicity in Sprague-Dawley rat assessed as suppression of thyroid hormone axis measured by decrease in TSH-beta mRNA level at 3 mg/kg/day, po for 7 days relative to control; assay type: organism-based; parameters: route oral; conditions: in vivo, 168 h
Rattus norvegicus [9] = assay: Effect on UCP3 mRNA expression in po dosed Sprague-Dawley rat muscle; assay type: functional, organism-based; conditions: Muscle tissue, TDE = time-dependent effect
Rattus norvegicus [10] = assay: Effect on plasma fatty acid level in Sprague-Dawley rat at 650 ug/kg/day, sc after 8 days; assay type: functional
Rattus norvegicus [11] = assay: Effect on food intake in Sprague-Dawley rat at 650 ug/kg/day, sc after 8 days; assay type: functional
Rattus norvegicus [12] = assay: Effect on body weight in Sprague-Dawley rat at 650 ug/kg/day, sc after 8 days; assay type: functional
Rattus norvegicus [13] = assay: Toxic cardiac effect on Sprague-Dawley rat assessed as increase in first derivative of left ventricular pressure at >= 0.065 mg/kg/day, po for 7 days; assay type: toxicity, organism-based, Heart left ventricle; parameters: route oral; conditions: in vivo, 168 h
Method in brief: (§2)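 Male SD rats (n = 6 per group) dosed daily by oral gavage for 7 days; vehicle group included. On day 7, rats anesthetized with isoflurane; catheter-tip transducer inserted into left ventricle via right carotid artery. LV pressure, LV dP/dt and heart rate (lead I ECG) recorded digitally. Systolic/diastolic aortic pressure taken by retracting catheter into proximal aorta.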

Rattus norvegicus [14] = assay: Toxic cardiac effect on Sprague-Dawley rat assessed as increase in heart rate at >= 0.065 mg/kg/day, po for 7 days; assay type: toxicity, organism-based; parameters: route oral; conditions: in vivo, 168 h; method in brief: as §2
Rattus norvegicus [15] = assay: Effect on MHCbeta mRNA expression in po dosed Sprague-Dawley rat heart; assay type: functional, organism-based; conditions: TDE = time-dependent effect
Rattus norvegicus [16] = assay: Toxicity in Sprague-Dawley rat assessed as suppression of thyroid hormone axis measured by decrease in total […]-L-thyronine level at 3 mg/kg/day, po for 7 days; assay type: organism-based; parameters: route oral; conditions: in vivo, 168 h
Mus musculus [17] = assay: Decrease in cholesterol level in LDLR deficient C57BL/6 mouse at 5 mg/kg/day once daily for 7 days; assay type: functional, organism-based
Rattus norvegicus [18] = assay: Effect on type 1 iodothyronine deiodinase mRNA expression in po dosed Sprague-Dawley rat liver; assay type: functional, organism-based; conditions: TDE = time-dependent effect; method in brief: as §1
Rattus norvegicus [19] = assay: Toxicity in Sprague-Dawley rat assessed as suppression of thyroid hormone axis measured by decrease in TSH-beta mRNA level at 30 mg/kg/day, po for 7 days relative to control; assay type: organism-based; parameters: route oral; conditions: in vivo, 168 h
Rattus norvegicus [20] = assay: Effect on malic enzyme mRNA expression in po dosed Sprague-Dawley rat liver; assay type: functional, organism-based; conditions: TDE = time-dependent effect; method in brief: as §1
Rattus norvegicus [21] = assay: Toxicity in Sprague-Dawley rat assessed as suppression of thyroid hormone axis measured by decrease in serum TSH level at 3 mg/kg/day, po for 7 days relative to control; assay type: organism-based; parameters: route oral; conditions: in vivo, 168 h
Rattus norvegicus [22] = assay: Effect on type 1 iodothyronine deiodinase mRNA expression in po dosed Sprague-Dawley rat kidney; assay type: functional, organism-based; conditions: TDE = time-dependent effect; method in brief: as §1
Rattus norvegicus [23] = assay: Toxicity in Sprague-Dawley rat assessed as suppression of thyroid hormone axis measured by decrease in total […]-L-thyronine level at 30 mg/kg/day, po for 7 days; assay type: organism-based; parameters: route oral; conditions: in vivo, 168 h
Rattus norvegicus [24] = assay: Toxicity in Sprague-Dawley rat assessed as suppression of thyroid hormone axis measured by decrease in total […]-L-thyronine level at 300 mg/kg/day, po for 7 days; assay type: organism-based; parameters: route oral; conditions: in vivo, 168 h
Rattus norvegicus [25] = assay: Toxic cardiac effect on Sprague-Dawley rat assessed as increase in systolic aortic pressure at >= 0.065 mg/kg/day, po for 7 days; assay type: toxicity, organism-based; parameters: route oral; conditions: in vivo, 168 h; method in brief: as §2
Mus musculus [26] = assay: Effect on hepatic LDLR mRNA level in wild-type C57BL/6 mouse at 0.5 mg/kg/day once daily for 7 days; assay type: functional
Rattus norvegicus [27] = assay: Effect on type 1 iodothyronine deiodinase mRNA expression in po dosed Sprague-Dawley rat spleen; assay type: functional, organism-based; conditions: TDE = time-dependent effect; method in brief: as §1
Rattus norvegicus [28] = assay: Effect on type 1 iodothyronine deiodinase mRNA expression in po dosed Sprague-Dawley rat heart; assay type: functional, organism-based; conditions: TDE = time-dependent effect; method in brief: as §1
Rattus norvegicus [29] = assay: Effect on TSH-beta mRNA expression in po dosed Sprague-Dawley rat pituitary gland; assay type: functional, organism-based; conditions: TDE = time-dependent effect
Rattus norvegicus [30] = assay: Effect on type 1 iodothyronine deiodinase mRNA expression in po dosed Sprague-Dawley rat thyroid gland; assay type: functional, organism-based; conditions: TDE = time-dependent effect; method in brief: as §1
Rattus norvegicus [31] = assay: Toxicity in Sprague-Dawley rat assessed as suppression of thyroid hormone axis measured by decrease in serum TSH level at 1000 mg/kg/day, po for 7 days relative to control; assay type: organism-based; parameters: route oral; conditions: in vivo, 168 h
Rattus norvegicus [32] = assay: Toxicity in Sprague-Dawley rat assessed as suppression of thyroid hormone axis measured by decrease in total […]-L-thyronine level at 1000 mg/kg/day, po for 7 days; assay type: organism-based; parameters: route oral; conditions: in vivo, 168 h
Rattus norvegicus [33] = species: Rattus norvegicus; assay: Reduction in plasma cholesterol level in cholesterol fed Sprague-Dawley rat; assay type: functional
Rattus norvegicus [34] = assay: Effect on SREBP-1c mRNA expression in po dosed Sprague-Dawley rat liver; assay type: functional, organism-based; conditions: TDE = time-dependent effect
Rattus norvegicus [35] = assay: Toxicity in Sprague-Dawley rat assessed as suppression of thyroid hormone axis measured by decrease in total 3,5,3',5'-tetraiodo-L-thyronine level at 3 mg/kg/day, po for 7 days; assay type: organism-based; parameters: route oral; conditions: in vivo, 168 h
Rattus norvegicus [36] = assay: Toxicity in Sprague-Dawley rat assessed as suppression of thyroid hormone axis measured by decrease in total 3,5,3',5'-tetraiodo-L-thyronine level at 30 mg/kg/day, po for 7 days; assay type: organism-based; parameters: route oral; conditions: in vivo, 168 h
Mus musculus [37] = assay: Decrease in cholesterol level in wild-type C57BL/6 mouse at 0.5 mg/kg/day once daily for 7 days; assay type: functional, organism-based
Rattus norvegicus [38] = assay: Toxicity in Sprague-Dawley rat assessed as suppression of thyroid hormone axis measured by decrease in TSH-beta mRNA level at 1000 mg/kg/day, po for 7 days relative to control; assay type: organism-based; parameters: route oral; conditions: in vivo, 168 h
Rattus norvegicus [39] = assay: Effect on fasting blood glucose level in Sprague-Dawley rat at 650 ug/kg/day, sc after 8 days by oral glucose tolerance test; assay type: functional
Mus musculus [40] = assay: Decrease in cholesterol level in wild-type C57BL/6 mouse at 5 mg/kg/day once daily for 7 days; assay type: functional, organism-based
Mus musculus [41] = assay: Decrease in cholesterol level in LDLR deficient C57BL/6 mouse at 0.5 mg/kg/day once daily for 7 days; assay type: functional, organism-based
Rattus norvegicus [42] = assay: Toxicity in Sprague-Dawley rat assessed as suppression of thyroid hormone axis measured by decrease in serum TSH level at 30 mg/kg/day, po for 7 days relative to control; assay type: organism-based; parameters: route oral; conditions: in vivo, 168 h
Rattus norvegicus [43] = assay: Toxicity in Sprague-Dawley rat assessed as suppression of thyroid hormone axis measured by decrease in total 3,5,3',5'-tetraiodo-L-thyronine level at 1000 mg/kg/day, po for 7 days; assay type: organism-based; parameters: route oral; conditions: in vivo, 168 h

N[C@@H](Cc1cc(I)c(Oc2ccc(O)c(I)c2)c(I)c1)C(=O)O [LIOTHYRONINE]
Activity (Rattus norvegicus [1]): 1.43 ng/mL
Activity (Rattus norvegicus [2]): 0.334 ng/mL
Activity (Rattus norvegicus [3]): 0.0978
Activity (Rattus norvegicus [4]): 0.0031
Activity (Rattus norvegicus [5]): tde
Activity (Mus musculus [6]): 9.5%
Activity (Rattus norvegicus [7]): tde
Activity (Rattus norvegicus [8]): 0.93
Activity (Rattus norvegicus [9]): tde
Activity (Rattus norvegicus [10]): 0.937 mM
Activity (Rattus norvegicus [11]): 16.2%
Activity (Rattus norvegicus [12]): 4.3 g
Activity (Rattus norvegicus [13]): Active
Activity (Rattus norvegicus [14]): Active
Activity (Rattus norvegicus [15]): tde
Activity (Rattus norvegicus [16]): 0.49 ng/mL
Activity (Mus musculus [17]): inactive
Activity (Rattus norvegicus [18]): tde
Activity (Rattus norvegicus [19]): 0.14
Activity (Rattus norvegicus [20]): tde
Activity (Rattus norvegicus [21]): 0.57
Activity (Rattus norvegicus [22]): tde
Activity (Rattus norvegicus [23]): 0.42 ng/mL
Activity (Rattus norvegicus [24]): 4.06 ng/mL
Activity (Rattus norvegicus [25]): Active
Activity (Mus musculus [26]): -42.4%
Activity (Rattus norvegicus [27]): tde
Activity (Rattus norvegicus [28]): tde
Activity (Rattus norvegicus [29]): tde
Activity (Rattus norvegicus [30]): tde
Activity (Rattus norvegicus [31]): 0.001365
Activity (Rattus norvegicus [32]): 16.45 ng/mL
ED50 (Rattus norvegicus [33]): 0.012 mg/kg
Activity (Rattus norvegicus [34]): tde
Activity (Rattus norvegicus [35]): 37.3 ng/mL
Activity (Rattus norvegicus [36]): 4.2 ng/mL
Activity (Mus musculus [37]): Active
Activity (Rattus norvegicus [38]): 0.081
Activity (Rattus norvegicus [39]): 25 mg/dL
Activity (Mus musculus [40]): Active
Activity (Mus musculus [41]): inactive
Activity (Rattus norvegicus [42]): 0.0139
Activity (Rattus norvegicus [43]): 8.4 ng/mL

— ChEMBL document CHEMBL1156517, “Targeting thyroid hormone receptor-beta agonists to the liver reduces cholesterol and triglycerides and improves the therapeutic index” (Proc Natl Acad Sci U S A, 2007)
